Test results published in ChEMBL document CHEMBL5352489, “Development of potent and selective degraders of PI5P4Kγ” (Eur J Med Chem, 2023).
The source made the active and inactive calls.

Key:
[1] = biological target: T1, Phosphatidylinositol 5-phosphate 4-kinase type-2 beta (Homo sapiens) (UniProt P78356); test: Induction of PI5P4Kbeta degradation in human MOLT-4 cells at 1 to 10 uM incubated for 6 hrs by Immunoblot analysis; type: cell-based; settings: dose 1-10 µM
T1 sequence (whole entry): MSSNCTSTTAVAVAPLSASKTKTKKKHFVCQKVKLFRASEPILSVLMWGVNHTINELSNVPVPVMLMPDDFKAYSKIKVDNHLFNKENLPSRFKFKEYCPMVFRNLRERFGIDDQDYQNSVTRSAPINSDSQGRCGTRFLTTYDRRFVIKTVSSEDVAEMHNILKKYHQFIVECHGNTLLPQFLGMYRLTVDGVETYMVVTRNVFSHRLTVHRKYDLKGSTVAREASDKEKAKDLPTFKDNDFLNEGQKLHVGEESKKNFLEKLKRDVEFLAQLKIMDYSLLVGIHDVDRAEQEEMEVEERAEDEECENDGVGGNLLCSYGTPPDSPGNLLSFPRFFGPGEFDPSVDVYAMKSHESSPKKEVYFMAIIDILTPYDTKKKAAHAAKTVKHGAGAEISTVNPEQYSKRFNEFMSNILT
Summary of the method: (§1)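 MOLT-4 cells were grown in RPMI-1640 with L-glutamine, 10% FBS and 1% penicillin/streptomycin, then exposed to compound for 6 h. Cells were lysed in RIPA buffer (pH 8.0) with protease and phosphatase inhibitors, and protein was measured by BCA. Equal protein was run on 4–12% gels and blotted to PVDF. Membranes were probed with PI5P4Kα or PI5P4Kβ antibody at 4 °C overnight, then with IRDye secondary for 1 h at RT, and imaged on an Odyssey.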

[2] = biological target: T2, Phosphatidylinositol 5-phosphate 4-kinase type-2 alpha (Homo sapiens) (UniProt P48426); test: Binding affinity to full length recombinant human PI5P4Kalpha incubated for 30 mins in presence of ATP by HTRF assay
T2 sequence (whole entry): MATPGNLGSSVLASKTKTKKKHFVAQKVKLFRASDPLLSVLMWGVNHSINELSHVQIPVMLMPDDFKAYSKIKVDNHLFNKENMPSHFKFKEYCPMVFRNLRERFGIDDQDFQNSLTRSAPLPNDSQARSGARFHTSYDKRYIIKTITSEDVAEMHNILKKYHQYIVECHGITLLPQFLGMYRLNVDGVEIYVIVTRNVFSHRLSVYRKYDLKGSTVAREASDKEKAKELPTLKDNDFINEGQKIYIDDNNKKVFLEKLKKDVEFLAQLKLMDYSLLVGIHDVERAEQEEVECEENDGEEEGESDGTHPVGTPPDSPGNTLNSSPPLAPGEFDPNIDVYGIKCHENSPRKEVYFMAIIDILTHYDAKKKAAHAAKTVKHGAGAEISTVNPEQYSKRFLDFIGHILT

[3] = biological target: T1, Phosphatidylinositol 5-phosphate 4-kinase type-2 beta (Homo sapiens); test: Binding affinity to full length wild type human PI5P4Kbeta by KINOMEscan KdELECT assay
[4] = biological target: T2, Phosphatidylinositol 5-phosphate 4-kinase type-2 alpha (Homo sapiens); test: Induction of PI5P4Kalpha degradation in human MOLT-4 cells at 1 to 10 uM incubated for 6 hrs by Immunoblot analysis; type: cell-based; settings: dose 1-10 µM; summary of the method: as §1

Measured: Activity

CC(=O)N[C@H](C(=O)N1C[C@H](O)C[C@H]1C(=O)N[C@@H](C)c1ccc(-c2scnc2C)cc1OCCCCCNC(=O)c1ccc(C(=O)Nc2cccc(Nc3cc(-c4c[nH]c5ccccc45)ncn3)c2)cc1)C(C)(C)C
inactive: all assays above

Cc1ncsc1-c1ccc([C@H](C)NC(=O)[C@@H]2C[C@@H](O)CN2C(=O)[C@@H](NC(=O)CCCCC(=O)Nc2ccc(C(=O)Nc3cccc(Nc4cc(-c5c[nH]c6ccccc56)ncn4)c3)cc2)C(C)(C)C)cc1
inactive: all assays above

Cc1ncsc1-c1ccc([C@H](C)NC(=O)[C@@H]2C[C@@H](O)CN2C(=O)[C@@H](NC(=O)CCC(=O)Nc2ccc(C(=O)Nc3cccc(Nc4cc(-c5c[nH]c6ccccc56)ncn4)c3)cc2)C(C)(C)C)cc1
inactive: all assays above

Cc1ncsc1-c1ccc([C@H](C)NC(=O)[C@@H]2C[C@@H](O)CN2C(=O)C(NC(=O)CCCCCCC(=O)Nc2ccc(C(=O)Nc3cccc(Nc4cc(-c5c[nH]c6ccccc56)ncn4)c3)cc2)C(C)(C)C)cc1 (single isomer, unassigned)
inactive: all assays above

Cc1ncsc1-c1ccc([C@H](C)NC(=O)[C@@H]2C[C@@H](O)CN2C(=O)[C@@H](NC(=O)CCCCCCCCC(=O)Nc2ccc(C(=O)Nc3cccc(Nc4cc(-c5c[nH]c6ccccc56)ncn4)c3)cc2)C(C)(C)C)cc1
inactive: all assays above
